In ChEMBL document CHEMBL1287738, “Synthesis and biological evaluation of retinoid-chalcones as inhibitors of colon cancer cell growth” (Bioorg Med Chem Lett, 2010) one finds IC50 data, which are given here for one molecule.

For this assay, the system named is HT-29. In words: Growth inhibition of human HT-29 cell. Type of assay: functional, cell-based. In outline:
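Human colon carcinoma HT-29 cells (Apc-null, wild-type β-catenin) incubated with varying concentrations of each compound for 3 days at 37°C; growth inhibition measured.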

In general, IC50 refers to the concentration that inhibits the measured activity by half. Read a low IC50 as greater potency.

The molecule `N#Cc1ccc(/C=C/C(=O)c2ccccc2)cc1` displayed an IC50 of 3.7 µM.
